Assays:
[1] = Aqueous solubility of the compound; assay type: physicochemical; settings: buffer
[2] = Solubility of the compound in organic solvent; assay type: physicochemical
[3] = Cytotoxicity against human GM00637 cells assessed as reduction in mean cell viability after 72 hrs by MTT assay; assay type: cell-based; settings: GM00637, 72 h
In short: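 SV40-transformed normal skin fibroblasts (GM00637) in MEM Eagle–Earle BSS with 15% heat-inactivated FBS, 2 mM L-glutamine, 2× amino acids and vitamins. Seeded at 10,000 cells/well and left 24 h to adhere. Ethanol-delivered compound (1% final) for 72 h at 37 °C, 5% CO₂. MTT formazan in DMSO read at 550/690 nm. Viability relative to vehicle; IC₅₀ by nonlinear regression.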

Row | solubility [1] | solubility [2] | Compound | IC50 [3] [nM]
1 | Insoluble | Insoluble | O=C1c2nc3n(c2C(=O)c2nc4n(c21)CCC4)CCC3 | –
2 | – | – | CO[C@@]12[C@H](COC(N)=O)C3=C(C(=O)C(C)=C(N)C3=O)N1C[C@@H]1N[C@@H]12 [MITOMYCIN] | 460

Source: ChEMBL document CHEMBL2021842, “COMPARE analysis of the toxicity of an iminoquinone derivative of the imidazo[5,4-f]benzimidazoles with NAD(P)H:quinone oxidoreductase 1 (NQO1) activity and computational docking of quinones as NQO1 substrates” (Bioorg Med Chem, 2012)
